Measurements from different studies.
Each line is one published result; the experiments were not run side by side.
Cell line: HL-60
Effect on: cell growth or viability

| Structure (SMILES) | method | time | setting | IC50 [µM] |
| --- | --- | --- | --- | --- |
| Cn1c(-c2nnc(NC(=O)c3cc4c([nH]c5ccccc54)c(-c4ccc(F)cc4)n3)s2)cc2ccccc21 | MTT | 72 h |  | 37.2 |
| COc1ccc(C(=O)CC(=O)c2ccc(C(C)(C)C)cc2)cc1 |  |  | dark | ~30 |
| COc1cc([C@@H]2c3cc4c(cc3[C@@H](O[C@@H]3O[C@@H]5CO[C@@H](C)O[C@H]5[C@H](O)[C@H]3O)[C@H]3COC(=O)[C@H]23)OCO4)cc(OC)c1O | MTT | 48 h |  | 0.31 |
| CC[C@@H](C)[C@H](N)C(=O)N1Cc2ccccc2C1 | ATP luminescence | 48 h |  | 2.14 |
| COc1ccc(-c2nc(C(=O)Nc3nnc(-c4cc5ccccc5[nH]4)s3)cc3c2[nH]c2ccccc23)cc1 | MTT | 72 h |  | 3.83 |
| COc1cc(Nc2nccc(-c3cnn4nc(OC)ccc34)n2)cc(C(F)(F)F)c1 | ATP luminescence |  |  | 0.21 |
| Nc1ncc(-c2cnn(C3CCNCC3)c2)cc1-c1nnc(CC2CC2)o1 | trypan blue | 72 h |  | 0.678 |
| COc1cccc2c1C(=O)c1c(O)c3c(c(O)c1C2=O)C[C@@](O)(C(=O)CO)C[C@@H]3O[C@H]1C[C@H](N)[C@H](O)[C@H](C)O1 | MTT | 72 h |  | 1.08 |
| COc1cc(O)c(C(=O)c2ccccc2)cc1S(=O)(=O)O | resazurin | 72 h | dark | > 100 |
| CN1c2ccccc2C(=O)N2[C@H](C(=O)Nc3ccc(C(=O)Nc4ccccc4N)cc3)Cc3c([nH]c4ccccc34)[C@@H]12 |  |  |  | 0.56 |
| CCCON(Cc1ccc(C(=O)NO)cc1)C(=O)Nc1ccc(N(C)C)cc1 | ATP luminescence | 72 h |  | 12.9 |
| O=C(Nc1nnc(-c2cc3ccccc3[nH]2)s1)c1cc2c([nH]c3ccccc32)c(-c2ccc(F)cc2)n1 | MTT | 72 h |  | 9.85 |
